Data reported in ChEMBL document CHEMBL5096187, “Efficient Synthesis and Bioevaluation of Novel Dual Tubulin/Histone Deacetylase 3 Inhibitors as Potential Anticancer Agents” (J Med Chem, 2021).
Activity calls are given as the source filed them. No cut-off for these calls is given here.

Tests used:
B16-F10 [1] = assay: Inhibition of cell migration in mouse B16-F10 cells assessed as reduction in wound area ratio measured at 25 nM incubated for 24 hrs by wound healing assay; format: functional; design: scale not given: the % may be the effect or the level left
Procedure, shortened: (§1)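 Confluent B16-F10 monolayers, seeded overnight, were scratched with a pipette tip and washed to remove debris. Cells were then treated, and phase-contrast images were taken at 0 and 24 h. Migration distance or wound area measured manually against DMSO control; n = 3.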

[2] = Hepatotoxicity in C57BL/6 mouse assessed as effect on total bilirubin level in serum; format: toxicity
B16-F10 [3] = assay: Induction of apoptosis in mouse B16-F10 cells assessed as early apoptotic cells at 50 nM incubated for 48 hrs by Annexin V-FITC/PI analysis (reference value: 1.68 %); format: functional
B16-F10 [4] = assay: Induction of apoptosis in mouse B16-F10 cells assessed as necrotic cells at 25 nM incubated for 48 hrs by Annexin V-FITC/PI analysis (reference value: 0.012 %); format: functional
Tubulin (Sus scrofa) [5] = molecular target: T1, Tubulin (Sus scrofa) (UniProt P02554+P02550); assay: Inhibition of pig brain tubulin polymerization measured after 20 mins by spectrometric method; settings: dose 0.8-25 µM, DDE = dose-dependent effect
Procedure, shortened: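 Tubulin purified from pig brain microtubule protein (three assembly/disassembly cycles, then phosphocellulose chromatography). Tubulin mixed with compound in PEM buffer (100 mM PIPES, 1 mM MgCl₂, 1 mM EGTA) plus 1 mM GTP and 5% glycerol. Polymerization followed at 340 nm, 37 °C. Inhibition versus vehicle at 20 min; plateau absorbance used.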

[6] = Hepatotoxicity in C57BL/6 mouse assessed as effect on ALB level in serum; format: toxicity
HCT-116 = assay: Antiproliferative activity against human HCT-116 cells assessed as inhibition of cell viability measured for 48 hrs by microplate reader based MTT assay; format: functional; settings: HCT-116, 48 h
Procedure, shortened: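 Cells grown in RPMI-1640 with 10% FBS and seeded at 5000 cells/well. After overnight attachment, compound was added in medium with 0.1% DMSO for 48 h at 37 °C. Read-out was MTT for HCT-116, B16-F10 and A549, and CCK-8 for Jurkat (0.5 mg/mL, 4 h), with absorbance at 570 nm. IC50 from nonlinear regression; at least three independent experiments.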

B16-F10 [7] = assay: Inhibition of cell migration in mouse B16-F10 cells assessed as reduction in wound area ratio measured at 100 nM incubated for 24 hrs by wound healing assay; format: functional; design: scale not given: the % may be the effect or the level left; procedure, shortened: as §1
B16-F10 [8] = assay: Inhibition of colony formation in mouse B16-F10 cells assessed as reduction in number of colonies at 100 nM incubated for 24 hrs; format: functional, cell-based
Procedure, shortened: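 1000 B16-F10 cells seeded and cultured 24 h at 37 °C, then exposed to compound for 24 h. Medium was then replaced and cells grown 10–14 days. Colonies fixed with 4% paraformaldehyde for 30 min, stained with 0.1% crystal violet for 15 min, and counted; n = 3 versus DMSO.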

[9] = Toxicity in C57BL/6 mouse allografted with mouse B16-F10 cells assessed as body weight loss at 10 mg/kg, ip administered for 14 days; settings: in vivo, 336 h
[10] = Toxicity in C57BL/6 mouse allografted with mouse B16-F10 cells assessed as morphological abnormalities in kidney at 10 mg/kg, ip administered for 14 days by H and E staining based analysis; format: organism-based; settings: in vivo, 336 h, time 14 day
Procedure, shortened: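 C57BL/6 mice with subcutaneous B16-F10 allografts, n = 8 per group, given i.p. injections once daily for 14 days. Single agents at 10 mg/kg; combination at 5 + 5 mg/kg. Vehicle: ethanol/polyoxyethylene castor oil/saline 1.25:1.25:7.5. Liver and kidney fixed in 4% paraformaldehyde, paraffin-embedded, H&E stained and examined by microscopy.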

[11] = Hepatotoxicity in C57BL/6 mouse assessed as effect on AST level in serum; format: toxicity
B16-F10 [12] = assay: Induction of apoptosis in mouse B16-F10 cells assessed as necrotic cells at 50 nM incubated for 48 hrs by Annexin V-FITC/PI analysis (reference value: 0.012 %); format: functional
B16-F10 [13] = assay: Induction of apoptosis in mouse B16-F10 cells assessed as viable cells at 100 nM incubated for 48 hrs by Annexin V-FITC/PI analysis (reference value: 98.3 %); format: functional; settings: read-out: Activity
Tubulin (Sus scrofa) [14] = molecular target: T1, Tubulin (Sus scrofa); assay: Inhibition of pig brain tubulin polymerization at 10 uM measured after 20 mins by spectrometric method relative to control
Procedure, shortened: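 Pig brain tubulin was purified by three assembly/disassembly cycles and then phosphocellulose chromatography. Compound at 10 μM in PEM buffer with 1 mM GTP and 5% glycerol at 37 °C. Polymerization followed at 340 nm; inhibition taken at 20 min versus vehicle control.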

A549 = assay: Antiproliferative activity against human A549 cells assessed as inhibition of cell viability measured for 48 hrs by microplate reader based CCK-8 assay; format: functional; settings: A549, 48 h
[15] = Nephrotoxicity in C57BL/6 mouse assessed as effect on creatinine level in serum; format: toxicity; settings: in vivo
Tubulin (Sus scrofa) [16] = molecular target: T1, Tubulin (Sus scrofa); assay: Inhibition of pig brain tubulin polymerization in mouse B16-F10 cells assessed as disruption of microtubule network at 100 nM measured for 6 hrs by immunofluorescence assay; format: cell-based
Procedure, shortened: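 B16-F10 cells on glass coverslips exposed 6 h to test agent or 0.1% DMSO vehicle, fixed in 4% paraformaldehyde, permeabilized with 0.2% Triton X-100 in PBS, blocked 30 min with goat serum, then anti-β-tubulin monoclonal 1 h at 37 °C, fluorescent secondary and DAPI nuclear stain. Microtubule network judged by fluorescence or confocal microscopy.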

B16-F10 [17] = assay: Antitumor activity against mouse B16-F10 cells allografted in C57BL/6 mouse assessed as tumor growth inhibition at 10 mg/kg, ip administered for 14 days; format: functional; settings: B16-F10, 336 h, time 14 day, read-out: TGI
Procedure, shortened: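 C57BL/6 mice were inoculated subcutaneously with 3×10⁵ B16-F10 cells in PBS and randomized (n = 8). Drugs in ethanol/polyoxyethylene castor oil/saline (1.25:1.25:7.5) or vehicle alone were given i.p. once daily for 14 days. Mice were sacrificed at day 14 and tumors weighed; TGI(%) = [1 − Wt/Wv] × 100 using mean tumor weights.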

[18] = Hepatotoxicity in C57BL/6 mouse assessed as effect on ALT level in serum; format: toxicity
[19] = Cardiotoxicity in C57BL/6 mouse ssessed as effect on heart rate by ECG analysis; format: toxicity
Procedure, shortened: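 Mice aged 6–8 weeks dosed by intragastric gavage once daily for 14 days; ECG and heart rate recorded on a PowerLab system.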

[20] = Antiproliferative activity against human YCC3/7 cells assessed as inhibition of cell viability; format: functional, cell-based

T1 sequence (P02550 whole entry, looked up): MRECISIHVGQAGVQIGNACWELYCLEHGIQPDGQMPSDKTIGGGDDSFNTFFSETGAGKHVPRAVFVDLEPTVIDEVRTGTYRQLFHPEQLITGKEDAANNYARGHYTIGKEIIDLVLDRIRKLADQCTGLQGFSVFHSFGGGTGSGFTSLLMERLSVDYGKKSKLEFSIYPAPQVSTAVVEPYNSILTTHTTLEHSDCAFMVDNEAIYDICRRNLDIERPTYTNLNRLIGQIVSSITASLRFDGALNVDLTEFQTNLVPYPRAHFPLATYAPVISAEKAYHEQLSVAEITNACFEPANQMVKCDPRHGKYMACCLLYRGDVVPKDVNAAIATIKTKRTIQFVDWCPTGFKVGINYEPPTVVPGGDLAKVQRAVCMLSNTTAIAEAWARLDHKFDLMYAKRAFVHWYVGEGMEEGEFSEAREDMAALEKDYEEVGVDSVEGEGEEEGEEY
T1 sequence (P02554 whole entry, looked up): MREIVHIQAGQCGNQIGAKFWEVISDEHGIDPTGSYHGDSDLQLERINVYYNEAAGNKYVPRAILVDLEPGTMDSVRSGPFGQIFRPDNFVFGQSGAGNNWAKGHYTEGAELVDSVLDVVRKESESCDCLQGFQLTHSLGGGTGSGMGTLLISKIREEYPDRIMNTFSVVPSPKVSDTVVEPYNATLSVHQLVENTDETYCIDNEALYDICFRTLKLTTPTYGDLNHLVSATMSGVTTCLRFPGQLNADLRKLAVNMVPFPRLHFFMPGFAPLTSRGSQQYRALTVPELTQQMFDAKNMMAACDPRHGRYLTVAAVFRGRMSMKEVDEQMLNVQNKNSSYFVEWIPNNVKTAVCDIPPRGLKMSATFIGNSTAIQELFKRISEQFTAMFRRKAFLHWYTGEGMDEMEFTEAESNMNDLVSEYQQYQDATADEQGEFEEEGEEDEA

Compound: COc1cc(C(=O)c2csc(-c3ccc(NC(=O)CCCC(=O)Nc4ccccc4N)cc3)n2)cc(OC)c1OC
- Activity (B16-F10 [1]): 27.32%
- Activity [2]: Non-Toxic
- Activity (B16-F10 [3]): 7.09%
- Activity (B16-F10 [4]): 0%
- inhibition (Tubulin (Sus scrofa) [5]): Dde
- Activity [6]: Non-Toxic
- IC50 (HCT-116): 50 nM
- Activity (B16-F10 [7]): 7.18%
- Activity (B16-F10 [8]): Active
- Activity [9]: Non-Toxic
- Activity [10]: Non-Toxic
- Activity [11]: Non-Toxic
- Activity (B16-F10 [12]): 1.9%
- viability at 0.1 µM (B16-F10 [13]): 31.6%
- inhibition (Tubulin (Sus scrofa) [14]): 70%
- IC50 (A549): 140 nM
- Activity [15]: Non-Toxic
- inhibition (Tubulin (Sus scrofa) [16]): Active
- inhibition in vivo at 10 mg/kg (B16-F10 [17]): 70%
- Activity [18]: Non-Toxic
- Activity [19]: Non-Toxic
- IC50 [20]: 560 nM
